Screening results from PubChem BioAssay.
Most compounds without a hit are left out; they make up all but 2.3% or so of the library.
V1R ag counter – V1a receptor agonism, counter-screen for OXTR agonists. P37288. CHO-V1R cells, Fluo-8 calcium fluorescence, agonist mode; 0% DMSO, 100% 3 nM vasopressin. activation, % at 3 µM. actives 0.25% (n = 320,000);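 active = activation above the mean activation of all tested compounds plus 3 SD, per screening run, cut at about 20% in these data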;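 note: signal is peak over basal fluorescence ratio across a 100 second FLIPR read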
OXTR agonist – activates the human oxytocin receptor; CHO-OTR cells, Fluo-8 calcium fluorescence; normalized: DMSO 0%, oxytocin 100%; activation, % at 3 µM; actives 0.32% (n = 320,000);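 active = activation above the mean of all tested compounds plus 3 SD, cutoff set per screening run, cut at about 20% in these data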;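 note: peak over basal fluorescence ratio from a 100 s FLIPR kinetic read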
TAAR1 agonist – human TAAR1 agonism | activation, % at 3 µM | actives 0.99% (n = 360,000) | CHO RD-HGA16 TAAR1, Fluo-8 calcium fluorescence; vehicle wells 0%, saturating PEA agonist 100% | Q96RJ0;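 active = activation above the mean activation of all test compounds in the run plus 3 SD, cut at about 38% in these data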
Target sequence (Q96RJ0 whole entry, looked up): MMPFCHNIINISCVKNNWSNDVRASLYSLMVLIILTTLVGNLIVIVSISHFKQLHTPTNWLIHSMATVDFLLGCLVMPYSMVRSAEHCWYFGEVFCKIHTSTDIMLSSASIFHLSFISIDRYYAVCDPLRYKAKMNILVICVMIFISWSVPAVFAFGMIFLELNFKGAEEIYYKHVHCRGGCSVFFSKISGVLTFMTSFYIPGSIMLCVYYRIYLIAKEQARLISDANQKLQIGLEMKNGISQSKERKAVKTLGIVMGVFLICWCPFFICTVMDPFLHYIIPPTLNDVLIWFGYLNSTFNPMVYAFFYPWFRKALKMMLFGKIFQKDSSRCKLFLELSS
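Test system: RD-HGA16 (CHO) cells co-expressing Gα16 and hTAAR1; dosing: one-point dosing at 3 µM (nominal); timing: 17-24 h seeding, 75 min 37 °C dye, 30 min RT; signal: kinetic Fluo-8 calcium fluorescence; read-out basis: % activation relative to PEA EC100 response; controls: DMSO and PEA EC100; replicates: n 1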
OXTR potentiator – potentiates the human oxytocin receptor response; P30559; CHO-OTR cells, Fluo-8 calcium fluorescence, potentiator mode; 0% = oxytocin EC15, 100% = EC100; activation, % at 3 µM; actives 0.061% (n = 320,000);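 active = activation above that plate's cutoff, the mean activation of tested compounds plus 3 SD, cut at about 6.6% in these data, passing the limit was not always enough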;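 note: 100% uses oxytocin at 75 nM as the full agonist control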
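System: human OTR in CHO cells / Also added: sub-maximal oxytocin, roughly EC15 / Control set: EC15 oxytocin low, 75 nM oxytocin high / Schedule: 6 min compound pre-incubation at room temperature, 100 s kinetic read / Compound: single-point 3.0 µM / Replication: singlicate / Technique: Fluo-8 calcium dye fluorescence / Read-out basis: % activation of max/min ratio relative to oxytocin controls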
TAAR1 antag – human TAAR1 antagonism; Q96RJ0; CHO RD-HGA16 TAAR1, Fluo-8 calcium fluorescence, antagonist; inhibition, % at 3 µM; actives 1.5% (n = 360,000); AID 624466;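 active = inhibition above a per-plate cutoff, the mean inhibition of test compounds on that plate plus 3 SD, cut at about 49% in these data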;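 note: 0% = DMSO plus EC80 beta-PEA response and 100% = DMSO alone without agonist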
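System: CHO RD-HGA16 cells bearing hTAAR1. Reagent: EC80 β-phenethylamine stimulus. Schedule: seeding 17-24 h prior, 75-min 37 °C, 30-min RT dye loading. Signal: Fluo-8 intracellular calcium dye fluorescence, real-time kinetic reads. Read-out: % inhibition from peak post-agonist over basal fluorescence ratio. Benchmarks: vehicle wells and EC80 agonist wells. Replicates: n of 1.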
* marks the source's active call; other numbers are inactive results; / = no result given.

SMILES | V1R ag counter | OXTR agonist | TAAR1 agonist | OXTR potentiator | TAAR1 antag
COc1cccc(C(C(=O)NC2CCCC2)N(C(=O)CNC(=O)c2ccco2)c2cccnc2)c1 (stereo not drawn) | 1 | 0 | 0 | -5 | -20
COc1ccc(OC)c(S(=O)(=O)N(C)CC(=O)N2CCc3ccccc3C2)c1 | 0 | 0 | 45* | -7 | 13
Cc1noc(C)c1S(=O)(=O)N1CCCc2nc(-c3ccc(Br)cc3)ccc21 | / | / | 1 | / | -26
CC1(C(=O)O)CCC(C(=O)Nc2ccc(OC(F)(F)Cl)cc2)C1(C)C (stereo not drawn) | 2 | 1 | 5 | -13 | -2
CC(C)(C)c1ccc(OCCC(=O)OCC(=O)N2c3ccccc3NC(=O)C2(C)C)cc1 | 3 | 0 | 9 | -12 | 93*
COc1cc(-c2cc(C(=O)Nc3cc(S(=O)(=O)N4CCOCC4)ccc3C)c3ccccc3n2)cc(OC)c1OC | / | / | 17 | / | 49*
Clc1ccccc1-c1nc2nc3ccccc3nc2n1-c1ccc2c(c1)OCO2 | -1 | -1 | 10 | -11 | 49*
Cc1ccc(N(C)S(=O)(=O)c2c[nH]c3ccc([N+](=O)[O-])cc23)cc1 | 5 | 6 | 3 | -14 | 51*
Cc1cccc(N2CCN(C(=O)c3ccc(CS(=O)(=O)c4ccccc4C)o3)CC2C)c1 (stereo not drawn) | 3 | 0 | 14 | -6 | 50*
CCCCC[C@@H](/C=C/C1C(=O)C=C[C@H]1C/C=C\CCCC(=O)OC)OC(C)=O (stereo partly drawn) | / | / | 4 | / | 50*
C[C@H]1CN(c2ccc(N3CCNC[C@@H]3C)cc2C#N)CCN1Cc1ccccc1 | / | / | 11 | / | -11
CCOC(=O)Cc1csc(NC(=O)C(C)c2ccc([N+](=O)[O-])cc2)n1 (stereo not drawn) | 26* | 27* | 50* | -21 | 20
Cc1ccc(C2C(/C=C3/SC(=S)NC3=O)=C(c3cccs3)Oc3ccccc32)cc1 (stereo not drawn) | 0 | 1 | 1 | -4 | 56*
COc1ccc(NC(=O)Cn2nnc(-c3ccccc3NC(=O)c3ccco3)n2)cc1 | -1 | 1 | 9 | -9 | 8
COC(=O)[C@]12CCCCC=C1N(Cc1ccc3c(c1)OCO3)C(=O)[C@H](CC(=O)N1CCCC1)C2 | / | / | 14 | / | 54*
COc1cccc2sc(N(CCCN(C)C)C(=O)c3ccc(S(=O)(=O)N4CCCc5ccccc54)cc3)nc12 | 8 | 7 | 40* | -14 | 23
CSC1=NSC2=NC(=O)/C(=C\c3cccs3)C(=N)N12 | 1 | 2 | 4 | -4 | 2
CCOc1ccc(-c2cc(C(=O)Nc3ccc4c(c3)OCCO4)c3ccccc3n2)cc1 | 1 | -1 | 14 | -4 | 67*
CCCCNc1c(-c2ccc(SC(C)CC)c(OC)c2)nc2ccc(Cl)cn12 (stereo not drawn) | -1 | -2 | 0 | -7 | 62*
Nc1c(C(=O)NCc2ccccc2)nnn1Cc1ccc(F)cc1 | 15 | 16 | 41* | -11 | 6
Cc1cc(C)nc(Nc2nc(C(N)Cc3ccc(C(F)(F)F)cc3)cs2)n1 (stereo not drawn) | / | / | 47* | / | 35
Cc1cc2nc3c(=O)n(CCc4ccccc4)c(=O)[nH]c3nc2cc1N | 41* | 64* | 39* | -17 | 43
O=C1CCC/C(=N/NC(=O)c2sc3ccccc3c2Cl)C1 | 32* | 12 | 35 | -7 | 27
COc1ccc(C(=O)Nc2cccc(-c3nnc(-c4ccco4)o3)c2)cc1 | -1 | -2 | 18 | -7 | 39
CC1(C)Cc2cccc(OC(=O)NC3CCCCC3)c2O1 | / | / | 15 | / | -1
N#CCC(=O)Nc1ccc(C(=O)OCC(=O)c2c[nH]c3ccccc23)cc1 | 2 | 1 | 43* | -4 | 23
CCCC(C(=O)Nc1ccc(S(=O)(=O)N2CCCC2)cc1)c1ccccc1 (stereo not drawn) | 6 | 10 | 41* | -5 | 26
Cc1ccc2[nH]c3c(c2c1)CNCC3 | 2 | 2 | 28 | -7 | 7
